Active and inactive are the calls of the source. No cut-off for these calls is given here.
Columns and labels:
[1] = species on record: Homo sapiens; assay: Growth inhibition of human U87MG-derived CSC at 100 uM after 7 days by MTS assay relative to control; assay type: functional
Procedure, shortened: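 Glioma CSC viability measured after 24 h and after prolonged (seven-day) exposure, at concentrations up to 100 µM; CSC depletion expressed versus control.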

[2] = Antiproliferative activity against human U87MG cells expressing wild type p53 after 48 hrs by MTS assay; settings: U-87 MG
[3] = Antiproliferative activity against human MSC at 10 uM after 48 hrs by MTS assay
Procedure, shortened: (§1)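 Non-tumoural human mesenchymal stem cells exposed to 100 nM-10 µM for 48 h; viability read by MTS assay.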

[4] = Antiproliferative activity against human MSC at 0.01 to 10 uM after 48 hrs by MTS assay; settings: in the assay text read “0.1 to 10 uM” for “0.01 to 10 uM”; procedure, shortened: as §1
[5] = system: T98G; assay: Growth inhibition of human T98G cells expressing p53 mutant after 48 hrs by MTS assay relative to control; assay type: functional
Procedure, shortened: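 Wild-type p53 U87MG and U343MG cells and mutant-p53 T98G cells were treated with a range of compound concentrations, using the same protocol for each line. Viability was read by MTS assay, and the 48 h treatment with 100 nM–10 µM is stated for U87MG. Results are given as percent inhibition or viable cells versus control, with IC50 taken from concentration–response curves.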

[6] = target: Translocator protein (Rattus norvegicus) (UniProt P16257); assay: (§2) Displacement of [3H]PK11195 from TSPO in rat kidney mitochondrial membrane after 90 mins by liquid scintillation counting method; assay type: cell membranes
Sequence of Translocator protein (Rattus norvegicus) (P16257 whole entry, looked up): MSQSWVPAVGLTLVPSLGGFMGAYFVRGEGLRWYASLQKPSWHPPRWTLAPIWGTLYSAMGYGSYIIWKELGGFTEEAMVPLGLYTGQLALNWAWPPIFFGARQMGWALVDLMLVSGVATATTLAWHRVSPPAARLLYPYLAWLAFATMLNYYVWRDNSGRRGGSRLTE
Procedure, shortened: (§3)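 TSPO binding by radioligand displacement of the TSPO-selective [3H]PK11195 across a concentration range; Ki derived.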

[7] = target: Translocator protein (Rattus norvegicus, UniProt P16257); assay: as §2; assay type: cell membranes; procedure, shortened: as §3
Sequence of Translocator protein (P16257 whole entry, looked up): as above

[8] = Antiproliferative activity against human U343MG cells expressing wild type p53 after 48 hrs by MTS assay; settings: U-343MG
[9] = Growth inhibition of human U87MG cells at 50 uM after 72 hrs by MTS assay relative to control; assay type: functional, U-87MG ATCC; settings: U-87 MG, read-out: GI
Procedure, shortened: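 U87MG cells were exposed to temozolomide (50 µM) alone or combined with 100 nM dual inhibitor for at least 72 h. Viability was measured and expressed as reduction relative to untreated control.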

| SMILES | inhibition [6] | Ki [7] [nM] | growth inhibition (GI) [1] [%] | IC50 [2] [nM] | Activity [3] | Activity [4] | growth inhibition (GI) [5] | IC50 [8] [nM] | inhibition of growth at 50 µM [9] [%] |
| --- | --- | --- | --- | --- | --- | --- | --- | --- | --- |
| CCOC(=O)[C@H](Cc1ccccc1)NC(=O)[C@H](CC(C)C)NC(=O)C(=O)c1c(-c2ccccc2)[nH]c2ccccc12 | Dose-dependent effect | 430 | 65 | 2600 | Toxic | Non-toxic | inactive | 2100 | – |
| Cn1nnc2c(C(N)=O)ncn2c1=O [TEMOZOLOMIDE] | – | – | – | – | – | – | – | – | 55 |
| COc1ccc(C2=NC(c3ccc(Cl)cc3)C(c3ccc(Cl)cc3)N2C(=O)N2CCNC(=O)C2)c(OC(C)C)c1 (centres undefined) | – | – | 45 | 6500 | – | – | inactive | 12600 | – |

Second part, led by results:

| inhibition [6] | Ki [7] [nM] | SMILES | growth inhibition (GI) [1] [%] | IC50 [2] [nM] | Activity [3] | Activity [4] | growth inhibition (GI) [5] | IC50 [8] [nM] | inhibition of growth at 50 µM [9] [%] |
| --- | --- | --- | --- | --- | --- | --- | --- | --- | --- |
| Dose-dependent effect | 365 | COC(=O)[C@H](CC(C)C)NC(=O)[C@@H](NC(=O)C(=O)c1c(-c2ccccc2)[nH]c2ccccc12)C(C)C | – | – | – | – | – | – | – |
| Dose-dependent effect | 783 | CC[C@H](C)[C@H](NC(=O)[C@@H](NC(=O)C(=O)c1c(-c2ccccc2)[nH]c2ccccc12)C(C)C)C(=O)OC | – | – | – | – | – | – | – |
| Dose-dependent effect | 1000 | CC[C@H](C)[C@H](NC(=O)C(=O)c1c(-c2ccccc2)[nH]c2ccccc12)C(=O)N[C@H](C(=O)OC)[C@@H](C)CC | – | – | – | – | – | – | – |

From ChEMBL document CHEMBL3817787, “Lead Optimization of 2-Phenylindolylglyoxylyldipeptide Murine Double Minute (MDM)2/Translocator Protein (TSPO) Dual Inhibitors for the Treatment of Gliomas” (J Med Chem, 2016)
